Source: PubChem BioAssay
Shown are actives, neighbours in structure and some others; about 3.8% of the full set was active somewhere.
Measles CPE: protection of cells from measles virus | Measles virus-infected cells, CPE protection, absorbance | 140,000 compounds, 1.5% hits | protection (pct of control), % at 4 µM; in the data active = protection mostly above about 24%, no sharp cut-off; inactive = mostly below about 26%
RAM inhibit: inhibitors of the yeast RAM network. S. cerevisiae dse1pr::URA3 reporter, 5-FOA growth OD615, 2 d; analog-sensitive cbk1-as2 kinase mutant strain. inhibition, % at 50 µM. 190,000 compounds, 1.8% hits. AID 868;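 active = inhibition above a set limit, 3 SD over mean compound inhibition, cut at about 8.4% in these data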;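 note: 0% = DMSO-only wells with no growth and 100% = 10 µM 1-NA-PP1 full growth; inhibition rescues growth on 5-FOA so higher OD means more RAM inhibition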
Yeast life ext: extends the lifespan of yeast. 130,000 compounds, 0.68% hits. S. cerevisiae growth with nicotinamide, OD615; deaD strain in restrictive glucose medium. inhibition of the nicotinamide effect, % at 10 µM;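 active = inhibition above a set limit, placed 3 SD over the median of all compounds, cut at about 26% in these data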;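 note: 0% = nicotinamide-treated wells and 100% = cells grown without nicotinamide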
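Test system: DeaD-strain S. cerevisiae / Buffer or medium: restrictive glucose medium / Also added: nicotinamide 1.5 mM / Doses: one concentration, 10 µM, DMSO 0.25% / Schedule: 48 h at 30 °C / Signal: OD615 measurement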
Yeast growth inh: chemicals that inhibit yeast BB579 growth in restrictive medium (lifespan-shortening candidates); S. cerevisiae BB579 growth, OD615, 48 h; inhibition, % at 10 µM; 140,000 compounds, 0.51% hits; AID 804;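 active = inhibition above a set limit, 3 SD over the mean compound inhibition, cut at about 44% in these data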
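System: Saccharomyces cerevisiae DeaD strain BB579, replicative lifespan model yeast. Buffer or medium: restrictive glucose-based CSMM-D medium. Doses: one dose, 10 µM compound with 0.25% DMSO. Timing: 4 h preincubation and 48 h exposure at 30 °C. Detection: turbidity as optical density at 615 nm. Benchmarks: amphotericin B 10 µg/mL, positive.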
Numbers without * were called inactive; . = no result given.

SMILES	Measles CPE	RAM inhibit	Yeast life ext	Yeast growth inh
O=S(=O)(Nc1cccc2c1CCCC2)c1ccc(Cl)cc1	15.7	9.2*	21.0	-21.2
Cc1sc2ncn(CC(=O)NCCCC(=O)N3CCN(Cc4ccc5c(c4)OCO5)CC3)c(=O)c2c1C	.	2.7	.	.
O=S(=O)(c1ccc(Cl)s1)N1CCC(Cc2ccccc2)CC1	12.9	8.9*	-8.2	-10.3
CC(=O)Nc1ccc(S(=O)(=O)N(C)c2ccccc2)cc1	6.9	0.5	-8.0	-23.2
COc1ccccc1NC(=S)NCCC(c1ccccc1)c1ccccc1	15.9	9.8*	-2.5	21.8
Cc1cc(C)nc(SCc2cc(=O)c(OC(=O)c3ccco3)co2)n1	17.1	2.5	45.8*	-24.2
Cc1ccccc1Cn1cc(S(=O)(=O)CC(=O)Nc2nccs2)c2ccccc21	5.1	8.4*	-2.5	-36.4
COc1ccc(NC(=O)CCC(=O)c2cccs2)cc1S(=O)(=O)Nc1ccccc1Cl	7.1	10.0*	4.3	-31.4
CC(C)(C)C(=O)/C(=C\c1cccc([N+](=O)[O-])c1)n1cncn1	1.4	-1.6	.	-65.3
CCOc1ccc(-c2noc(=O)[nH]2)cc1	38.3*	-0.5	-3.6	-2.3
CCN(CC)c1ccc(/C=C2/C(=O)N(c3ccc([N+](=O)[O-])cc3)N=C2N2CCOCC2)cc1	6.9	0.3	-1.9	-27.3
CCN(CC)C(=O)CSc1nc(N)c(C#N)c(-c2cccs2)c1C#N	2.9	1.4	.	-37.1
Cn1c(NCCCO)nc2c1c(=O)n(Cc1ccccc1F)c(=O)n2C	1.1	-0.9	-10.0	-8.7
CC(Oc1ccc(Cl)cc1Cl)C(=O)NCCC1=CCCCC1 (stereo not drawn)	7.1	5.3	1.0	-47.7
O=C1/C(=C/c2ccccc2)CCCc2ccccc21	5.5	0.8	-8.7	-6.4
Cc1cc(C)nc(NC(=NCCc2c[nH]c3ccccc23)NC(=O)Nc2ccccc2)n1	9.0	2.3	-2.3	-55.2
COc1ccc(NC(=O)N2CCCC(c3nc(-c4ccc(OC)cc4)no3)C2)cc1 (stereo not drawn)	.	1.1	.	.
CCOc1ccccc1NC1=C(Cl)C(=O)N(Cc2ccccc2)C1=O	27.6	10.6*	-5.3	-16.7
O=C1c2cccc3c([N+](=O)[O-])ccc(c23)C(=O)N1c1ccccn1	0.9	0.5	20.1	-5.5
COc1ccc(S(=O)(=O)NCC(=O)Nc2cccc(C)c2C)cc1OC	.	5.9	.	.
COc1ccccc1/C=C(/C(=O)OCC(=O)N(C)Cc1ccccc1)c1ccccc1	9.2	10.2*	-2.1	-13.5
C=CCN1C(=O)/C(=C/c2cccs2)S/C1=N\S(=O)(=O)c1ccc(F)cc1	7.6	10.6*	8.7	-0.5
C=C(C(=O)c1ccccc1)C(CC(=O)c1ccccc1)c1ccccc1 (stereo not drawn)	6.4	6.8	38.8*	-15.4
CCc1nnc(NS(=O)(=O)c2ccc(NC(=S)NC(=O)/C=C/c3ccc(OC)cc3)cc2)s1	13.5	4.6	4.7	-49.6
O=C(N/N=C/c1c(O)n(-c2ccccc2Cl)c(=O)c2ccccc12)C1COc2ccccc2O1 (stereo not drawn)	7.1	5.7	7.8	-28.4
SMILES	Measles CPE	RAM inhibit	Yeast life ext	Yeast growth inh
O=C(Nc1cccc(O)c1)c1cc2nc(-c3ccccc3)cc(-c3ccccc3)n2n1	6.4	9.7*	3.7	-25.4
CC(=O)Nc1ccc(-c2csc(NC(=O)CCCc3cccs3)n2)cc1	110.2*	4.2	1.0	-14.5
OCCc1ccc(-c2ccc(Cl)cc2)o1	36.7*	0.3	-33.6	-55.8
O=C(CCCCCCCC(=O)c1ccccc1)c1ccccc1	.	0.0	.	.
O=C(CCc1ccccc1)Nc1ccc(NC(=O)c2ccco2)cc1	0.2	1.0	-6.2	-19.7
C=CCn1c(SC)nc2sc3c(c2c1=O)CCc1ccccc1-3	1.6	9.0*	-5.1	-37.4
FC(F)(F)c1cnc(-c2cnc(-c3ccccn3)nc2)c(Cl)c1	.	-0.1	.	.
COCCn1c(SCC(=O)Nc2nnc(C)s2)nnc1-c1ccncc1	4.8	-0.2	-4.0	-6.0
COC(=O)[C@H](C)NC(=O)Nc1ccc(OC)cc1OC	5.3	-0.7	-8.2	-63.9
CC(C)c1onc(C(=O)NC2CCCCC2)c1[N+](=O)[O-]	.	-0.6	.	.
Oc1ccc(CN2CCCCC2)c2cccnc12	4.0	-1.2	.	45.0*
COc1cccc(-n2c(Cc3cc(=O)[nH]c(=O)[nH]3)nnc2SCc2cccnc2)c1	44.2*	0.7	-3.3	-5.8
CC(C)OC(=O)CSc1ncnc2c1cnn2Cc1ccccc1	33.3*	1.3	-3.2	-15.1
O=C1c2ccccc2C(Nc2ccc3c(c2)OCCO3)N1c1ccccn1 (stereo not drawn)	2.8	1.1	36.3*	-14.9
COc1ccc(N2C(=O)N(Cc3ccccc3F)c3ccccc3S2(=O)=O)cc1	.	6.8	.	.
CC1CC(C)CN(C(=O)c2cccc(S(=O)(=O)Nc3cc(C(F)(F)F)ccc3Cl)c2)C1 (stereo not drawn)	6.8	4.9	32.0*	-21.9
COC(=O)c1cc(Br)c(=O)n(Cc2ccc(C(=O)O)cc2)c1	31.7*	2.4	-12.4	3.2
CCC/C=C(\CCC)C(NS(=O)(=O)c1ccc(C(F)(F)F)cc1)c1ccccc1 (stereo not drawn)	5.0	11.3*	10.9	-43.4
CN1C(=O)C(C(=O)Nc2ccccc2F)c2ccccc21 (stereo not drawn)	5.5	0.3	44.5*	-13.8
Cn1c(Sc2ccc(Br)cc2)c(C=O)c2ccccc21	17.8	10.2*	-6.8	-30.9
COc1ccccc1CNC(=O)c1nn(-c2ccc(C)cc2)c(=O)c2c1c1ccccc1n2C	15.3	9.4*	6.4	-21.4
Cc1ccc(C)c(NC(=O)CS(=O)(=O)c2cccc3nsnc23)c1	.	0.2	.	.
CCOc1ccc(OCc2ccc(C(=O)NCC3CCCO3)o2)cc1 (stereo not drawn)	3.4	0.5	-22.3	-14.2
O=C(/C=C/c1ccccc1)Nc1cccc(S(=O)(=O)Nc2ccccc2F)c1	4.4	9.3*	8.6	-8.2
O=C(CC1SC(=O)N(c2ccccc2)C1=O)Nc1ccccc1 (stereo not drawn)	6.2	8.2	16.0	3.5
SMILES	Measles CPE	RAM inhibit	Yeast life ext	Yeast growth inh
O=C(COC(=O)C1CSC2(c3ccc(F)cc3)CCC(=O)N12)NC(=O)NC1CCCC1 (stereo not drawn)	.	3.7	.	.
Cc1ccc(C)c(SCC(=O)OCC(=O)NCc2ccccc2)c1	.	1.0	.	.
Cc1ccc(/C=C/C(=O)NC2CCCCCCC2)o1	9.9	-0.4	38.1*	-65.8
O=C(NC(=S)Nc1cccc(Cl)c1N1CCCCC1)c1cccs1	35.3	9.4*	2.8	-21.1
CCN1C(=O)/C(=C/c2cc(C)n(C)c2C)SC1=Nc1ccc(OC)cc1	6.1	4.1	-4.2	-30.6
CCCCC(=Nc1ccccc1OC)C1=C(O)CC(c2ccccc2)CC1=O (stereo not drawn)	3.9	-1.6	66.5*	17.1
CC1(C)NC(=O)N(CCCCOc2ccc(Br)cc2Cl)C1=O	7.6	-1.9	-6.0	-3.3
CCOc1ccc(N(CC(=O)NCCC2=CCCCC2)S(=O)(=O)c2ccccc2)cc1	.	5.5	.	.
COc1ccc(C(=O)Nc2ccc(/C(C)=N/NC(=O)c3ccccc3O)cc2)cc1OC	45.3*	5.0	-2.0	-7.9
